The text below walks through data of ChEMBL document CHEMBL1141616, “Structure-activity relationships in the inhibition of monoamine oxidase B by 1-methyl-3-phenylpyrroles” (Bioorg Med Chem, 2008).

The source made the active and inactive calls. The calls are words filed in the database; no cut-off is given here.

Molecular target in one assay: not listed separately
Nature of the assay: Inhibition of baboon liver mitochondrial MAOB. On the set-up: species or system Papio hamadryas.
As to `Cn1ccc(-c2ccc(F)cc2)c1`, affinity was put at a Ki of 31 µM.
Still for that read-out and setting: as for `Cn1ccc(-c2ccccc2)c1`, the figure is 118 µM; as for `COc1cccc(-c2ccn(C)c2)c1`, 41.7 µM.
Still for that read-out and setting: to `COc1ccc(-c2ccn(C)c2)cc1` belongs 36.5 µM.
For `Cc1cccc(-c2ccn(C)c2)c1`, the affinity, expressed as Ki, was 56 µM.
For the molecule `Cc1ccc(-c2ccn(C)c2)cc1`, affinity was put at a Ki of 22.5 µM.
On the same count and under the same terms, as for `Cn1ccc(-c2ccc(Cl)cc2)c1`, the figure is 18.4 µM; as for `Cn1ccc(-c2cccc(Cl)c2)c1`, 20.9 µM.
The same measure, in the same setting: to `Cn1ccc(-c2cccc(F)c2)c1` belongs 38.9 µM.
Same read-out and setting: to `Cn1ccc(-c2ccc(Br)cc2)c1` belongs 6.65 µM; to `Cn1ccc(-c2cccc(Br)c2)c1`, 14.3 µM; to `Cn1ccc(-c2ccc(C(F)(F)F)cc2)c1`, 1.3 µM.
As to `Cn1ccc(-c2cccc(C(F)(F)F)c2)c1`, the inhibitory constant (Ki) (commonly a dissociation constant, usually derived from enzyme kinetics or from competition with a known ligand) worked out at 6.55 µM.

For another assay, the species on record is Bos taurus. Nature of the assay: Inhibition of beef liver mitochondrial MAOB at 200 uM.
With `Cn1ccc(-c2ccc(F)cc2)c1`, the outcome was inactive.
Still for that read-out and setting: to `Cn1ccc(-c2ccccc2)c1` belongs “inactive”.
With `COc1cccc(-c2ccn(C)c2)c1`, the outcome was inactive.
Turning to `COc1ccc(-c2ccn(C)c2)cc1`, the outcome was inactive.
Still for that read-out and setting: as for `Cc1cccc(-c2ccn(C)c2)c1`, the entry is “inactive”; as for `Cc1ccc(-c2ccn(C)c2)cc1`, “inactive”; as for `Cn1ccc(-c2ccc(Cl)cc2)c1`, “inactive”.
The same measure, in the same setting: as for `Cn1ccc(-c2cccc(Cl)c2)c1`, the entry is “inactive”; as for `Cn1ccc(-c2cccc(F)c2)c1`, “inactive”; as for `Cn1ccc(-c2ccc(Br)cc2)c1`, “inactive”.
On the same count and under the same terms, as for `Cn1ccc(-c2cccc(Br)c2)c1`, the entry is “inactive”.
Turning to `Cn1ccc(-c2ccc(C(F)(F)F)cc2)c1`, the outcome was inactive.
Still for that read-out and setting: as for `Cn1ccc(-c2cccc(C(F)(F)F)c2)c1`, the entry is “inactive”.

The species entered for a further assay is Papio hamadryas. Nature of the assay: Inhibition of baboon liver mitochondrial MAOB at 5.20 uM. In short, it runs like this:
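Time-dependence test: baboon liver mitochondria (0.3 mg protein/mL) were preincubated with inhibitor at 5.20 µM in 100 mM sodium phosphate, pH 7.4, for 0, 15, 30 and 60 min at 37 °C. This was then diluted to 0.15 mg protein/mL with 90 µM MMTP, giving a final inhibitor concentration of 2.60 µM. Incubated 15 min at 37 °C, stopped with perchloric acid, and MMDP⁺ was measured.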
As to `Cn1ccc(-c2ccc(C(F)(F)F)cc2)c1`, the outcome was Active.
